Test system: HEK293T RORa/G6PC promoter luciferase, 20 h
Assay: RORa-driven G6PC promoter inhibitors, potency, late-stage follow-up, counter-screen for RORA inverse agonist project, cell-based, luminescence, dose response (AID 463172)
Method in brief: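 Assay system – HEK293T cells transfected with full-length RORa, SRC-2 coactivator, G6PC promoter-luciferase · Timing – 20 h compound exposure after 24 h bulk transfection · Detection – luciferase luminescence · Benchmarks – DMSO vehicle-treated cells as normalization reference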

Work on O=S(=O)(Nc1ccc(C(O)(C(F)(F)F)C(F)(F)F)cc1)c1cccs1 yielded an IC50 of 1400 nM.

Source: PubChem BioAssay AID463172 (The Scripps Research Institute Molecular Screening Center, 2010)
